Bioassay records as filed in PubChem BioAssay.
SR-BI DiI inh = inhibitors of SR-BI mediated HDL lipid uptake, primary screen, ldlA[mSR-BI] cells, fluorescence, single point; ldlA[mSR-BI] CHO cells, DiI-HDL uptake fluorescence, 3 h; AID 488896, 2010; Scavenger receptor class B member 1 (Mus musculus), Q61009; 0.96% of 320,000 active; inhibition, % at 12.5 µM;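 active = mean replicate inhibition of at least 70% and a set share of replicates each scoring 70 or more; inconclusive = meets just one of the two criteria; inactive = fails both criteria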
PKA-R2B activ = activators of PKA-R2B holoenzyme, primary screen, biochemical, fluorescence polarization, Cy5-IP20, human | AID 504700, 2011 | PKA-R2B holoenzyme dissociation; R2B truncated from residue 108, S112A mutant; 0% DMSO only, 100% 113 µM cGMP | activation, % at 11.4 µM | 0.079% of 340,000 active;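 active = activation above a cutoff set at the mean over all compounds plus 3 SD, cut at about 18% in these data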;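 note: higher means more holoenzyme dissociation and a rise in polarization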
SR-BI uptake up = activators of SR-BI mediated DiI-HDL uptake, primary screen, ldlA[mSR-BI] CHO cells, DiI fluorescence. 3 h; 100 = double the neutral-control signal. activation, % at 12.5 µM. 0.096% of 320,000 active;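 active = mean replicate activation of at least 60% and every replicate at or above 60%; inconclusive = mean or all-replicate condition met, but not both; inactive = mean below 60% and not all replicates reaching 60%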
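Test system: SR-BI-overexpressing, LDLR-lacking CHO cells; Medium: Ham's F12 with 0.5% BSA, HEPES 25 mM, pH 7.4; Schedule: 3 h, 37 °C; Technique: bottom-read fluorescence, 550/595 nm.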
PKA-R1A act = activators of PKA-R1A holoenzyme, primary screen, biochemical, fluorescence polarization, Cy5-IP20, bovine R1A, mouse PKAc; 0.083% of 340,000 active; cAMP-dependent protein kinase type I-alpha regulatory subunit (Bos taurus) + …; PKA-R1A dissociation; scaled: DMSO 0%, 113 µM cGMP 100%; activation, % at 11.4 µM; AID 504707, 2011;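 active = percent activation above the mean of all tested compounds plus 3 SD, cut at about 19% in these data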;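 note: higher means more PKAc released from R1A so a rise in polarization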
CDK5 inh = inhibitors of human CDK5/p35 kinase, primary screen, biochemical, single concentration. Cyclin-dependent kinase 5 (Homo sapiens) + Cyclin-dependent kinase 5 activator 1 (Homo …. Recombinant CDK5/p35, ADP-Glo luminescence, 60 min. AID 488839, 2010. 0.01% of 330,000 active. inhibition, % at 10 µM;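 active = highest replicate inhibition of at least 50% and at least 75% of replicates reaching 50%; inconclusive = only one of the two criteria met; inactive = both criteria failed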
Target sequence (Q00535 whole entry, looked up): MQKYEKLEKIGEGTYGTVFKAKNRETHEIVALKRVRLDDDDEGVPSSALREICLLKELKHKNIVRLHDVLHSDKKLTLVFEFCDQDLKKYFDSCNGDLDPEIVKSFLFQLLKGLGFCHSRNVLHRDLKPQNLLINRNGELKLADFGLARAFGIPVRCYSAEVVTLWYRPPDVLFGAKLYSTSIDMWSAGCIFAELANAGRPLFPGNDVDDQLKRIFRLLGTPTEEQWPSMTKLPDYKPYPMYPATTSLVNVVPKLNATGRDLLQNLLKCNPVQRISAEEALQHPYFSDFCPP
Target sequence (Q15078 whole entry, looked up): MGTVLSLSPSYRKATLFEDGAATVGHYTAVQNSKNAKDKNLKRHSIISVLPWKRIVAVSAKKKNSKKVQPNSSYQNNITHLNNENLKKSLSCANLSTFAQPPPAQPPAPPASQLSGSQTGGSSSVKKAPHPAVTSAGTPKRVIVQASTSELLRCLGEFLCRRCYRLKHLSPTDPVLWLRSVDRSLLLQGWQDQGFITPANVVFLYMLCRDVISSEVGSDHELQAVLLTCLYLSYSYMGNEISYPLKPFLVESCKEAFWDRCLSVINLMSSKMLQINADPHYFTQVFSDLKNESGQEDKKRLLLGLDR
dFosB act-1 = activators of delta FosB homodimer, primary screen, biochemical, fluorescence polarization, TAMRA-CDK5 oligo, single point; Protein FosB (Mus musculus), P13346; purified delta FosB; percent of positive-control signal above neutral wells; activation, % at 25 µM; 0.99% of 340,000 active; AID 493131, 2011;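 active = mean activation above about 17%, with every replicate also reaching it, limit read from the data, passing the limit was not always enough; inconclusive = only one of the two conditions met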
dFosB act-2 = activators of mouse delta FosB DNA binding, confirmation, biochemical, fluorescence polarization, TAMRA-CDK5 oligo, cherry-picked samples; shares compounds with dFosB act-1; purified delta FosB; normalised: neutral wells 0, positive control 100; activation, % at 24.9 µM; 2,400 tested, under 10 active; AID 588690, 2011;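 active = highest replicate activation at or above 34% and every replicate reaching that threshold; inconclusive = meets only one of the two criteria; inactive = meets neither criterion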;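 note: higher polarization means more probe DNA bound by delta FosB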
Each line names hits and unclear results; the compound was inactive in the other large screens (follow-up assays come after a bar, where shown). Shown are actives, neighbours in structure and some others; about 2.1% of the full set was active somewhere.

Cc1cccc(NC(=O)CSc2nc(N)c(NC(=O)c3ccccc3F)c(=O)[nH]2)c1	dFosB act-1 inconclusive
Cc1cc(Nc2ccc3c(c2)OCCO3)c2cc(Cl)ccc2n1	dFosB act-1 29 | dFosB act-2 inactive
O=C(CNC(=O)c1ccc(N2C(=O)c3ccccc3C2=O)cc1)OCC(=O)c1ccc(Cl)cc1	dFosB act-1 113 | dFosB act-2 inactive
CCCCc1nnc(NC(=O)CCS(=O)(=O)c2ccc(Cl)cc2)s1	dFosB act-1 24 | dFosB act-2 inactive
COc1ccc(C(=O)Nc2ccc(N3CCN(C)CC3)cc2)cc1	none
CCN(C[C@H]1N[C@@](Cc2ccccc2)(C(=O)OC)[C@H]2C(=O)N(C)C(=O)[C@@H]12)C(C)=O	none
O=C(CN1CCOCC1)NCc1cc([N+](=O)[O-])ccc1O	none
CCCN(CC1CC1)C(=S)NC(=O)c1cc(Br)ccc1Cl	none
COc1ccc(N(C(=O)c2ccco2)C(C(=O)NC2CCCC2)c2cc(OC)c(OC)c(OC)c2)cc1 (configuration not stated)	none
CCN(CC)C(=O)C1=C(C)N(Cc2ccc(C(C)(C)C)cc2)C(=O)C(CC(=O)NC(c2ccccc2)c2ccccc2)C1 (configuration not stated)	none (no result: SR-BI DiI inh, SR-BI uptake up, CDK5 inh, dFosB act-1)
Cc1ccccc1NC(=O)Cn1c(=O)oc2ccccc21	none
CN(C)CCCN(C(=O)c1ccc(S(=O)(=O)N(C)C2CCCCC2)cc1)c1nc2ccc(Br)cc2s1	dFosB act-1 22 | dFosB act-2 inactive
COc1ccc(C)cc1NC(=O)Nc1ccc2c(c1)CCC2	dFosB act-1 23 | dFosB act-2 inactive
O=C(CN1CCCCC1)Nc1c2c(nc3ccccc13)N(c1ccccc1)CC2	dFosB act-1 56.0 | dFosB act-2 inactive
COc1ccccc1/C=N/OCc1cc(C(C)=O)ccc1OC	none (no result: SR-BI DiI inh, SR-BI uptake up)
CCNC(=S)NNC(=O)c1ccncc1	none
C/C(=N\NC(=O)c1nnn(-c2nonc2N)c1C(C)C)c1ccc2ccccc2c1	dFosB act-1 40.6 | dFosB act-2 inactive
COc1ccc(/C(C)=N/NC(=O)c2nnn(-c3nonc3N)c2-c2ccccc2)cc1	dFosB act-1 29.7 (no result: SR-BI DiI inh, SR-BI uptake up) | dFosB act-2 inactive
COc1ccc(Nc2nc(N3CCOCC3)nc(N3CCOCC3)n2)c(OC)c1	none
COc1ccc(NC(=O)CC23CC4CC(CC(Br)(C4)C2)C3)c(OC)c1	none (no result: SR-BI DiI inh, SR-BI uptake up)
Cc1ccsc1C(=O)N1CCC(N2CCC(C(=O)NCC3CCCO3)CC2)CC1 (configuration not stated)	dFosB act-1 35 | dFosB act-2 inactive
O=C(Nc1ccc(S(=O)(=O)Nc2nccs2)cc1)c1ccc(N2C(=O)c3ccccc3C2=O)cc1	dFosB act-1 33 | dFosB act-2 inactive
COc1cccc(C(=O)Nc2ccc(-c3nc4ccccc4o3)c(O)c2)c1	none
CCCC(=O)Nc1c2c(nc3ccccc13)N(c1ccccc1)CC2	none
COc1cc(NC(=O)c2ccccc2)c(OC)cc1NC(=O)Cc1ccc(Br)cc1	dFosB act-1 21 | dFosB act-2 inactive
CSc1ncccc1C(=O)Nc1ccc2c(c1)OCCO2	none
COc1ccc(/C=C2\SC(=S)N(CC3CCCO3)C2=O)cc1 (configuration not stated)	none
CCOc1ccc2nc(NC3=NC(C)(C)C=C(C)N3)nc(C)c2c1	dFosB act-1 23 | dFosB act-2 inactive
C=CCOc1c(Br)cc(/C=N/NC(=O)Cc2ccc(C(F)(F)F)cc2[N+](=O)[O-])cc1OC	SR-BI DiI inh 75.1, dFosB act-1 36.7 (no result: CDK5 inh) | dFosB act-2 inactive
Cc1ccc(N2CC(=O)Nc3c(oc4nc(-c5ccccc5)cc(C)c34)C2=O)cc1	dFosB act-1 24 | dFosB act-2 inactive
COc1ccc(NC(=O)CN2C(=O)NC(C)(c3ccccc3)C2=O)cc1Cl (configuration not stated)	none
O=C(Nc1nc2c(s1)CN(Cc1ccccc1)CC2)C1CCCC1	dFosB act-1 24 | dFosB act-2 inactive
O=C(c1ccco1)N1CCN(C(=O)c2cn(-c3ccccc3)nc2-c2ccccc2)CC1	none
CC(=O)Nc1ccc(NC(=O)Cn2cnc3c(nnn3Cc3ccc(F)cc3)c2=O)cc1	none
CCc1cc(-c2nnn(-c3cc(C(C)C)ccc3C)c2CC)ccc1-c1cn(CCc2c[nH]c3ccccc23)nn1	none (no result: SR-BI DiI inh, SR-BI uptake up, CDK5 inh, dFosB act-1)
Cc1ccc(/C=C/c2ccc(N(C)C)cc2)[n+](C)c1	none
CC(/C=N/NC(=O)COc1ccccc1C)=N\NC(=O)COc1ccccc1C	dFosB act-1 22 | dFosB act-2 inactive
COc1ccc(-c2noc(-c3ccc4c(c3)OCO4)n2)cc1	none (no result: CDK5 inh)
CCCCCCCCCC1(CC(=O)OCC)SCCN1C(N)=O (configuration not stated)	none (no result: SR-BI DiI inh, SR-BI uptake up, CDK5 inh, dFosB act-1)
COc1ccc(OC)c(-c2csc(N(C)C(=O)c3ccco3)n2)c1	dFosB act-1 19.4 | dFosB act-2 inactive
C[C@@H]1CN([C@H](C)CO)C(=O)CCCn2cc(nn2)CO[C@H]1CN(C)C(=O)Nc1ccccc1	none (no result: SR-BI DiI inh, SR-BI uptake up, CDK5 inh, dFosB act-1)
Nc1cc(C(=O)N/N=C/c2cccc([N+](=O)[O-])c2)n[nH]c1=O	dFosB act-1 18 | dFosB act-2 inactive
COc1ccc(C(=O)N/C(=C\c2ccc(-c3cccc([N+](=O)[O-])c3)o2)C(=O)NCCCN2CCOCC2)cc1	none (no result: SR-BI DiI inh, SR-BI uptake up, CDK5 inh, dFosB act-1)
COc1ccccc1-c1oc2ccccc2c1C#CC1(N)CCCCC1	dFosB act-1 24 | dFosB act-2 inactive
O=C(Nc1ccc(F)cc1F)c1cc(-c2ccc3c(c2)OCO3)on1	none (no result: SR-BI DiI inh, SR-BI uptake up)
COc1ccc(Br)cc1C(=O)Nc1cccc(NC(=O)c2ccco2)c1	none
COc1ccc(CCNC(=O)CN2CCN(Cc3ccccc3F)C2=O)cc1OC	none
N=c1oc2cc(O)ccc2cc1C(=O)Nc1ccc(Cl)cc1	dFosB act-1 27 | dFosB act-2 inactive
O=C1[C@H](Cc2ccccc2)NCC=CC[C@H](c2ccco2)N1Cc1ccccc1	none
